MC4R antag cAMP: blocks human MC4R cAMP signaling; inhibition, % at 6.5 µM; P32245; MC4R-expressing cells, MTII-stimulated cAMP, LANCE TR-FRET; 360,000 tested, 0.48% active; AID 540295;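 active = inhibition above its plate's cutoff, the mean of tested wells on that plate plus 3 SD, cut at about 29% in these data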;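 also: 0% = Melanotan II alone and 100% = Melanotan II plus saturating MCL0020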
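system = U2OS cells with stable human MC4R expression | also added = Melanotan II challenge after compound preincubation | dosing = one concentration, 6.5 µM nominal | incubation = compound 30 min, challenge 1 h, detection 1 h | measured by = TR-FRET with Eu-cAMP and labeled anti-cAMP, 671 nm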
GAA850 FXN act: increases GAA850 frataxin promoter reporter activity. HEK293 lucGAA850 FXN promoter luciferase reporter, 24 h; percent of 10 µM SAHA response. activation, % at 6 µM. 360,000 tested, 0.56% active. AID 540364;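 active = activation above the average of all compounds screened plus 3 SD, cutoff fixed separately per campaign, cut at about 7.5% in these data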;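 also: 0% = DMSO wells and 100% = 10 µM SAHA wells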
m5-HT2A agonist: activates the mouse 5-HT2A serotonin receptor; P35363; CHO-K1 mHTR2A beta-arrestin complementation, luminescence; percent of 30 µM serotonin response; activation, % at 7.6 µM; 360,000 tested, 0.66% active;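 active = activation above a run cutoff, the mean activation of all tested compounds plus 3 SD, cut at about 14% in these data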;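 also: 0% = plate median of compound wells and 100% = 30 µM serotonin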
MC4R ag barr: agonists of human melanocortin 4 receptor (MC4R) beta-arrestin; AID 540308; P32245; activation, % at 8.9 µM; U2OS MC4R beta-arrestin complementation, luminescence; percent of melanotan II response, DMSO zero; 360,000 tested, 0.98% active;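 active = activation above a per-plate cutoff, the mean activation of sample wells on that plate plus 3 SD, cut at about 8% in these data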
AHR activator: activates the human aryl hydrocarbon receptor | activation, % at 5 µM | AID 2796 | 320,000 tested, 2.5% active | AHR-responsive luciferase reporter cells, luminescence; in the data active = activation above about 47%;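 also: 0% = vehicle wells and 100% = reference agonist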
Target sequence (P35869 whole entry, looked up): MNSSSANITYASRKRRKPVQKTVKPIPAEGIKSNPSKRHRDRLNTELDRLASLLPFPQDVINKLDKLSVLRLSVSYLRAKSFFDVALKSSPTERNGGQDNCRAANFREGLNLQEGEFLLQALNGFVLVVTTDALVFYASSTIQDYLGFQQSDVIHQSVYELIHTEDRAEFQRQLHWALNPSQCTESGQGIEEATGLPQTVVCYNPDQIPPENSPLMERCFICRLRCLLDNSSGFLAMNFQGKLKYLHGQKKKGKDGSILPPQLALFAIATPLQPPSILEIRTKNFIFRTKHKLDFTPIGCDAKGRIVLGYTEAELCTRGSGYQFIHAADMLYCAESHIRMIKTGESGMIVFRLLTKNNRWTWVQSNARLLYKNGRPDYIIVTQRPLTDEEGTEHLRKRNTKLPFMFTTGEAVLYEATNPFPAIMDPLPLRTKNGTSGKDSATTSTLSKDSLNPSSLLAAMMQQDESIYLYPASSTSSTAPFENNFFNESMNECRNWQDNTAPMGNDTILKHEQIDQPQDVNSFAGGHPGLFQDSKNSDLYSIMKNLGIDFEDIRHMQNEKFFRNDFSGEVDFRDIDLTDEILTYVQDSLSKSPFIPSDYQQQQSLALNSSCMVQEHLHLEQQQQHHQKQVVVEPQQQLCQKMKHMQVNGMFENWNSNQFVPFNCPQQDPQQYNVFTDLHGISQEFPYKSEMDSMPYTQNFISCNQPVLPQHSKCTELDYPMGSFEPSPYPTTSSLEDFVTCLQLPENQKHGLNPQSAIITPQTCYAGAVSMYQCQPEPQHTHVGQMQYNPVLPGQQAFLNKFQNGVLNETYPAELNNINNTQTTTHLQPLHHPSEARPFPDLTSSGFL
* = called active by the depositor; · = no result shown. Compounds with a hit are over-represented: about 4.7% of the library has one in this group of screens.

SMILES	MC4R antag cAMP	GAA850 FXN act	m5-HT2A agonist	MC4R ag barr	AHR activator
COc1ccc([N+](=O)[O-])cc1NC(=O)c1cn(-c2ccc(C)c(C)c2)c(=O)c2ccccc12	8.5	0.5	-0.1	-0.8	0.5
Cc1ccc2nc(SCC(=O)Nc3cc(C)on3)nc(=O)n2c1	-4.8	2.2	7.2	-1.4	0.0
O=C(COc1cccc2c1CCNC2=O)Nc1cccc(C(F)(F)F)c1	-5.7	-0.4	-5.0	-0.3	6.6
COc1ccc(Nc2cc(Nc3ccc(OC)cc3)ncn2)cc1	18.8	-0.8	-2.8	7.4	4.2
Cc1ccc(S(=O)(=O)N/N=C/c2ccc(OC3CSC3)cc2)cc1	-3.2	1.2	-2.5	9.5*	7.7
COc1ccccc1C=CC(=O)C=Cc1ccccc1OC	-4.2	0.9	1.6	-0.7	·
Cc1ccccc1Nc1nnc(SCC(=O)NC(=O)Nc2ccc3c(c2)OCCO3)s1	·	·	·	·	10.3
O=[N+]([O-])c1cccc2ccc(/C=C/c3ccc(Cl)cc3)nc12	3.2	5.9	-8.5	-2.4	61.9*
O=C(N=C1SC2CS(=O)(=O)CC2N1Cc1ccc(F)cc1)C1CCCO1 (centres undefined)	18.6	-1.3	-7.2	-1.0	0.4
OC(c1ccc(F)c(F)c1)c1nc(-c2ccc(F)c(Cl)c2)cs1 (centres undefined)	-1.6	2.7	1.1	0.1	·
O=C(c1c(O)c2ccccc2oc1=O)C1CCC1	-1.9	0.4	1.0	-0.3	7.6
COc1cccc(/C=N/Nc2nc3ccccc3n3cnnc23)c1	-22.5	-3.0	0.2	1.4	57.5*
COc1ccc(C(C)=O)cc1COC(=O)c1cccnc1Cl	-1.6	2.4	-1.5	-1.9	-1.2
Oc1ccc2ccccc2c1/C=N/Nc1ccccc1	-0.9	0.4	-4.4	2.6	54.2*
CC[C@H](NC(=O)CC[C@H]1O[C@@H](n2cnc3c(NC(=O)c4ccccc4)ncnc32)[C@H](O)[C@@H]1O)c1ccccc1	·	·	5.0	·	·
COc1ccc(NC(=O)c2csc(Cc3ccc(Cl)cc3)n2)cc1	-3.3	2.6	1.9	-4.0	6.8
COc1ccc(O)c(CNn2c(-c3ccc(Br)cc3)nc3ccccc3c2=O)c1	4.5	-1.0	6.7	2.4	61.6*
COc1cccc(N2CC(O)=C(c3nc4ccccc4s3)C2=N)c1	-19.0	-2.3	-1.7	-3.5	57.4*
Cc1cccc(Nc2nc(N)nc(CSc3nccn3C)n2)c1	-10.2	1.6	7.0	-0.1	75.2*
O=C(N[C@@H]1CCC(=O)N(CC[C@H](Oc2ccccc2)c2ccccc2)CC1)OCc1ccccc1	13.2	-2.0	-6.4	-1.0	0.0
CCc1nc2oc3ccccc3c(=O)c2c(=O)n1CCOC	-2.4	0.6	-1.7	0.9	19.3
O=C(NC1CCCCC1)C(c1cccnc1)N(C(=O)CCl)c1ccc(F)cc1 (centres undefined)	5.3	-12.9	2.2	7.7	3.9
Cc1cccc(/N=C/c2c(O)[nH]c3ccccc23)n1	0.9	6.7	-4.3	0.1	64.3*
CN(CC(=O)Nc1cccc(F)c1)CC(=O)Nc1cccc(S(=O)(=O)N2CCCCC2)c1	0.8	-0.3	3.7	0.1	3.5
Cc1ccc(COC(=O)CN2C(=O)NC3(CCCCC3C)C2=O)cc1 (centres undefined)	11.2	-1.6	-4.4	-0.2	·
SMILES	MC4R antag cAMP	GAA850 FXN act	m5-HT2A agonist	MC4R ag barr	AHR activator
COc1ccc(Nc2nc(N)nc(CCl)n2)cc1	22.9	-6.9	-3.6	17.6*	4.5
CCOC(=O)N1CCN(CC(O)COc2ccc(C)c(C)c2)CC1 (centres undefined)	3.0	0.5	-5.0	1.2	-0.6
Cc1ccc(Nc2nc3c(c(=O)[nH]c(=O)n3C)n2Cc2ccc(F)cc2)cc1	14.2	2.6	-4.8	8.9*	4.6
O=C1NC[C@H](Cc2ccccc2)N(C[C@H]2CCCN2C[C@H](Cc2ccccc2)N2C[C@H](Cc3ccc(O)cc3)N(CCc3ccccc3)C(=O)C2=O)C1=O	-3.9	0.0	-3.7	1.2	·
Cc1ccc(S(=O)(=O)NC(C)(C)CN2CCC(Cc3ccccc3)CC2)cc1	15.5	-4.3	-4.7	8.4*	2.8
Cc1cnc(NC(=O)/C=C/c2ccc(Br)o2)s1	11.1	4.8	1.5	-2.7	9.9
O=C(c1cccc(-c2ccccc2)c1)N1CC[C@@H](N2CCC(O)CC2)[C@H](O)C1	8.9	-2.7	0.6	-3.0	-1.0
O=C(O)CCn1c2ccccc2c2nc3ccccc3nc21	3.5	6.3	1.9	-1.0	60.0*
O=C1OCCOC2CCCc3oc(C4=CCCCC4)c1c32 (centres undefined)	·	·	4.3	·	·
COc1nc(-c2ccccc2)cc(-c2ccccc2)n1	14.5	-0.9	-3.9	4.1	63.2*
CCOC(=O)C1=CCC(c2cc3ccccc3[nH]2)NC1 (centres undefined)	·	·	-9.9	·	·
COc1cc2cc(C(=O)Nc3ccccc3)c(N)nc2cc1OC	8.0	1.0	-3.1	-0.2	48.4*
Cc1ccc(-c2noc(CCC(=O)Nc3cccc(C(=O)NC4CC4)c3)n2)cc1	8.9	-3.7	1.9	1.1	·
Cc1ccc(/C=C/C(=O)c2cc(Br)ccc2OC(=O)c2ccco2)cc1	-14.5	5.6	4.0	-1.2	9.4
CCc1nc2c(OCCn3cccc3)cccn2c1N(C)C(=O)c1ccco1	-7.5	0.3	3.2	-2.5	·
O=C(N/N=C/c1ccc(Cl)cc1Cl)Nc1ccccc1	-4.4	3.0	-3.6	16.0*	6.5
NC(=O)c1sc2nc3c(c(-c4ccco4)c2c1N)CCCC3	9.0	-2.9	2.9	-0.3	1.1
CCc1cc(C(=O)NC2CCCc3c2cnn3-c2ccc(F)cc2F)no1 (centres undefined)	17.9	-1.1	0.1	-0.6	·
Cc1cc(N2CCN(S(=O)(=O)c3ccccc3)CC2)nc2c(C)cccc12	8.4	2.3	-4.0	-2.0	68.0*
CCCCN1C(=O)C(CC(=O)NCCCN(C)C)CC(C(=O)N(C(C)C)C(C)C)=C1C (centres undefined)	·	·	-0.8	·	·
CCCCC1(C)OC(=O)C(=Cc2ccc(N(C)C)cc2)C(=O)O1 (centres undefined)	-2.0	2.7	19.8*	0.8	0.0
O=C(NC(=S)Nc1ccccc1N1CCCC1)c1ccc(F)cc1	3.9	-11.8	-3.9	4.1	70.7*
Cc1nn2c(-c3ccc(F)cc3)ccnc2c1Cl	1.4	3.0	-2.0	0.3	58.2*
Cc1nc(NC(C)C)c2cnn(CCc3ccccc3)c2n1	4.3	3.8	-1.5	1.1	58.9*
CC1=NN(c2ccccc2)C(=O)C1CCC#N (centres undefined)	6.1	0.4	-3.0	-3.5	·
CC(C)C(=O)N1CCC1(C)C(=O)Nc1ccc(-n2cncn2)cc1 (centres undefined)	5.2	-1.1	4.1	0.8	·

From PubChem
